One may read the IC50 as the point on the concentration scale where inhibition reaches its midpoint.

The text below walks through data of ChEMBL document CHEMBL3758111, “DFT Calculations and ROESY NMR Data for the Diastereochemical Characterization of Cytotoxic Tetraterpenoids from the Oleoresin of Abies balsamea” (J Nat Prod, 2015).

Assay [1] is described as follows: Cytotoxicity against human DLD1 cells assessed as growth inhibition after 48 hrs by resazurin assay. In kind it is functional, cell-based. Particulars: DLD-1, 48 h. The procedure, abridged:
(§1)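 Human lung carcinoma A549, colon adenocarcinoma DLD-1 and normal skin fibroblast WS1 cells were tested by resazurin reduction, following an earlier-published protocol. Values are IC50, the concentration inhibiting 50% of cell growth. Etoposide served as the positive control.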

Assay [2] deals with A549. Put plainly: Cytotoxicity against human A549 cells assessed as growth inhibition after 48 hrs by resazurin assay. In kind it is functional, cell-based. The conditions noted are these: A549, 48 h. The procedure, abridged:
as §1
On the technique in general: Resazurin is reduced to fluorescent resorufin, in cell work by metabolically active cells.

Assay [3] is described as follows: Cytotoxicity against human WS1 cells assessed as growth inhibition after 48 hrs by resazurin assay. In kind it is cell-based. The conditions noted are these: WS1, 48 h. The procedure, abridged:
as §1

Where only a bound is given, the exact number is not on record here.

Consider `C=C(C)[C@@H]1C=CC2=C3CC[C@@](C)([C@H](C)CC(=O)[C@@H]4CC(CCC=C(C)C)=CC[C@@]4(C)C(=O)O)[C@]3(C)CC[C@H]2[C@@]1(C)CCC(=O)O`, for which the IC50 in assay [1], in assay [2] and in assay [3] was more than 10 µM throughout.

For `COc1cc([C@@H]2c3cc4c(cc3[C@@H](O[C@@H]3O[C@@H]5CO[C@@H](C)O[C@H]5[C@H](O)[C@H]3O)[C@H]3COC(=O)[C@H]23)OCO4)cc(OC)c1O` [ETOPOSIDE], the values for the concentration for half-maximal inhibition (IC50) in assay [1], in assay [2] and in assay [3] were 2 µM, 1.7 µM and more than 10 µM, respectively.

In the case of `C=C(C)[C@@H]1C=CC2=C3CC[C@@](C)([C@H](C)CC(=O)[C@H]4CC(CCC=C(C)C)=CC[C@]4(C)C(=O)O)[C@]3(C)CC[C@H]2[C@@]1(C)CCC(=O)O`, the IC50 in assay [1] is more than 10 µM; in assay [2], 9 µM; in assay [3] it was more than 10 µM.

Consider `C=C(C)[C@@H]1C=CC2=C3CC[C@@](C)([C@H](C)CC(=O)[C@@H]4CC=C(CCC=C(C)C)C[C@@]4(C)C(=O)O)[C@]3(C)CC[C@H]2[C@@]1(C)CCC(=O)O`, for which the 50% inhibitory concentration (IC50) in assay [1] was more than 10 µM; in assay [2], 10 µM; in assay [3], more than 10 µM.

Take `C=C(C)[C@@H]1C=CC2=C3CC[C@@](C)([C@H](C)CC(=O)[C@@H]4CC=C(CCC=C(C)C)C[C@@]4(C)C(=O)O)[C@]3(C)CC[C@H]2[C@@]1(C)CCC(=O)OC`: the IC50 was more than 10 µM in assay [1], 6.7 µM in assay [2] and more than 10 µM in assay [3].

With `C=C(C)[C@@H]1C=CC2=C3CC[C@@](C)([C@H](C)CC(=O)[C@H]4CC=C(CCC=C(C)C)C[C@]4(C)C(=O)O)[C@]3(C)CC[C@H]2[C@@]1(C)CCC(=O)O`, the IC50 in assay [1], in assay [2] and in assay [3] was more than 10 µM each time.

Consider `C=C(C)[C@@H]1CC=C2[C@@H](CC[C@]3(C)[C@@H]([C@H](C)CC(=O)[C@@H]4CC=C(CCC=C(C)C)C[C@@]4(C)C(=O)O)CC[C@@]23C)[C@@]1(C)CCC(=O)O`, for which the IC50 in assay [1], in assay [2] and in assay [3] was more than 10 µM each time.

In the case of `C=C(C)[C@@H]1CC=C2[C@@H](CC[C@]23C(=C)CC[C@@]3(C)[C@H](C)CC(=O)[C@H]2CC(CCC=C(C)C)=CC[C@]2(C)C(=O)O)[C@@]1(C)CCC(=O)O`, the IC50 in assay [1], in assay [2] and in assay [3] was more than 10 µM each time.

Regarding `C=C(C)[C@@H]1CC=C2[C@@H](CC[C@]23C(=C)CC[C@@]3(C)[C@H](C)CC(=O)[C@@H]2CC(CCC=C(C)C)=CC[C@@]2(C)C(=O)O)[C@@]1(C)CCC(=O)O`, the IC50 in assay [1], in assay [2] and in assay [3] was more than 10 µM each time.

Regarding `C=C(C)[C@@H]1CC=C2[C@@H](CC[C@]23C(=C)CC[C@@]3(C)[C@H](C)CC(=O)[C@H]2CC(CCC=C(C)C)=CC[C@]2(C)C(=O)O)[C@@]1(C)CCC(=O)OC`, the IC50 in assay [1] was more than 10 µM; in assay [2] it was 7.2 µM; in assay [3], more than 10 µM.
